{"data": "Measured values gathered from unrelated publications", "note": "Each line is one published result; the experiments were not run side by side."}
{"Structure (SMILES)": "COc1ccc(C(O)COc2ccc(-c3csc(-c4ccc(OCC(O)c5ccc(OC)c(OC)c5)cc4)n3)cc2)cc1OC (centres unmarked)", "test system": "C57BL/6 mouse, plasma", "conditions": "intravenous, 3 mg/kg", "endpoint": "C0", "result": "5280 ng/mL"}
{"Structure (SMILES)": "CC[C@@H]1CN(C(=O)NCC(F)(F)F)C[C@@H]1c1cnc2cnc3[nH]ccc3n12", "test system": "beagle dog, plasma", "conditions": "oral, 1 mg/kg, single dose", "endpoint": "Cmax", "result": "89.4 ng/mL"}
{"Structure (SMILES)": "C=CC(=O)N1CC2CC(n3nc(-c4ccc(C(=O)Nc5ccccn5)cc4)c4c(N)ncnc43)CC2C1 (centres unmarked)", "test system": "male Wistar rat, plasma", "conditions": "oral, 30 mg/kg", "endpoint": "Tmax", "result": "2 h"}
{"Structure (SMILES)": "COc1ccc2c(c1OCc1ccccc1)C[C@@H](C(=O)O)N(C(=O)C(c1ccccc1)c1ccccc1)C2", "test system": "male beagle dog, plasma", "conditions": "oral, 3 mg/kg", "endpoint": "Cmax", "result": "2710 ng/mL"}
{"Structure (SMILES)": "CC(C)(Nc1nc(-c2ccccn2)nc2ccccc12)c1ccccn1", "test system": "female BALB/c mouse, plasma", "conditions": "intravenous, 1 mg/kg", "endpoint": "C0", "result": "1800 ng/mL"}
{"Structure (SMILES)": "Oc1c(-n2ccnn2)cnn1-c1cc(N2CCOCC2)ncn1", "test system": "female dog, blood", "conditions": "intravenous, 3 mg/kg", "endpoint": "clearance", "result": "18.3 mL/min/kg"}
{"Structure (SMILES)": "CC(C)(C)c1ccc(O)c(CN(Cc2cc(C(C)(C)C)ccc2O)C2CCC(NC(N)=O)CC2)c1 (centres unmarked)", "test system": "male C57BL/6 mouse, plasma", "conditions": "intraperitoneal, 25 mg/kg, single dose", "endpoint": "clearance", "result": "26.7 mL/min/kg"}
{"Structure (SMILES)": "Cc1nn2c(-c3c(C)nn(C)c3-c3ccc(C(F)(F)F)cc3)nc(CO)c2c(=O)[nH]1", "test system": "male beagle dog, plasma", "conditions": "intravenous, 1 mg/kg", "endpoint": "clearance", "result": "1.3 mL/min/kg"}
{"Structure (SMILES)": "CCc1cc(OC)c2nccc(N3CCc4c(cc(Cn5ccnc5)cc4-c4cn(C)nc4C(F)(F)F)C3=O)c2c1", "test system": "male CD-1 mouse, plasma", "conditions": "intravenous, 3 mg/kg", "endpoint": "C0", "result": "4310 ng/mL"}
{"Structure (SMILES)": "CCn1c(=O)c(-c2cc(NC(=O)Nc3ccccc3)c(F)cc2Br)cc2cnc(NC)cc21", "test system": "beagle dog, plasma", "conditions": "oral, 5 mg/kg, single dose", "endpoint": "Cmax", "result": "544 ng/mL"}
{"Structure (SMILES)": "COc1cc2c3c(n(CCCN4CCOCC4)c(=O)c2cc1OC)-c1cc2c(cc1C3=O)OCO2", "test system": "female beagle dog, plasma", "conditions": "intravenous, 100 mg/m², infusion", "endpoint": "Cmax", "result": "547 ng/mL"}
{"Structure (SMILES)": "CNC(=O)c1cc(OC)cc2c(N3CCc4c(cc(Cn5ccnc5)cc4-c4cn(C)nc4C(F)(F)F)C3=O)ccnc12", "test system": "male CD-1 mouse, plasma", "conditions": "intravenous, 3 mg/kg", "endpoint": "C0", "result": "8370 ng/mL"}
{"Structure (SMILES)": "CC(C)Oc1c(NC(=O)c2ccc(NC(=O)[C@H](CC(N)=O)NC(=O)c3ccc(NC(=O)c4ccc(C#N)cc4)cc3)cc2)ccc(C(=O)Nc2ccc(C(=O)O)cc2)c1O", "test system": "male CD-1 mouse, plasma", "conditions": "subcutaneous, 5 mg/kg, single dose", "endpoint": "CL/F", "result": "163 mL/min/kg"}
{"Structure (SMILES)": "COCc1nn(Cc2ccc(Cn3ccccc3=O)cc2)cc1C(=O)NCc1c(F)ccc(OC)c1F", "test system": "male beagle dog, plasma", "conditions": "oral, 1 mg/kg", "endpoint": "Cmax", "result": "163 ng/mL"}
{"Structure (SMILES)": "O=C(NCCN1CCCC1)c1cc(-c2ccc(CN3CCOCC3)cc2)nc2ccc(F)cc12", "test system": "male beagle dog, blood", "conditions": "oral, 3 mg/kg", "endpoint": "Cmax", "result": "27 ng/mL"}
{"Structure (SMILES)": "COCc1nn(Cc2ccc(Cn3ccccc3=O)cc2)cc1C(=O)NCc1nccc(OC)c1F", "test system": "male beagle dog, plasma", "conditions": "oral, 1 mg/kg", "endpoint": "Cmax", "result": "284 ng/mL"}
{"Structure (SMILES)": "CCc1cc(C(=O)NC)c2nccc(N3CCc4c(cc(Cn5ccnc5)cc4-c4cn(C)nc4C(F)(F)F)C3=O)c2c1", "test system": "male CD-1 mouse, plasma", "conditions": "intravenous, 3 mg/kg", "endpoint": "C0", "result": "7560 ng/mL"}
